# Activity calls are given as the source filed them. The calls are words filed in the database; no cut-off is given here.
# Tests used:
# [1] = Antitumor activity against mouse BA/F3 cells expressing BCR-ABL T315I mutant allografted in SCID mouse assessed as increase in median survival at 5 mg/kg/day, po qd for 10 days; assay type: functional, BaF3
# How it was run: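 Ba/F3 Bcr-Abl T315I cells stably carrying firefly luciferase, in saline, were injected i.v. into SCID nude mice (2 × 10^6 cells/0.1 mL). Imaging began 5−7 days later: i.p. D-luciferin, halothane anaesthesia, images after 5 min. Mice were randomised by signal and dosed by oral gavage once daily for 10 days (5, 10, 20 mg/kg/day; imatinib 100 mg/kg; vehicle). Luminescence was quantified; survival by Kaplan−Meier with log-rank test.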
# BaF3 [2] = assay: Antitumor activity against mouse BA/F3 cells expressing BCR-ABL E255K mutant allografted in po dosed SCID mouse assessed as reduction of hepatosplenomegaly administered qd for 14 days; assay type: functional, organism-based
# BaF3 [3] = assay: Antitumor activity against mouse BA/F3 cells expressing BCR-ABL T315I mutant allografted in po dosed SCID mouse assessed as reduction of hepatosplenomegaly administered qd for 14 days; assay type: functional, organism-based
# BaF3 [4] = assay: Antitumor activity against mouse BA/F3 cells expressing wild type BCR-ABL allografted in SCID mouse assessed as inhibition of tumor growth at 1 mg/kg/day, po qd for 14 days; assay type: functional, organism-based
# How it was run: (§1)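 Ba/F3 cells stably expressing Bcr-Abl (wild type or mutant) were grown in RPMI 1640 with 10% FBS and no IL-3, then suspended in saline (2.5 × 10^7 cells/mL) and given as 0.2 mL s.c. in the right flank. Groups were randomised at 100−200 mm3. Once-daily oral gavage for 14 days in DMSO/Cremophor/ethanol/saline vehicle; reference imatinib 50 or 100 mg/kg/day. Volume L × W²/2 every 2 days; n = 10; t test versus vehicle.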
# BaF3 [5] = assay: Antitumor activity against mouse BA/F3 cells expressing wild type BCR-ABL allografted in SCID mouse assessed as inhibition of tumor growth at 50 to 100 mg/kg/day, po qd for 14 days; assay type: functional, organism-based; how it was run: as §1
# Mus musculus = assay: Toxicity in human K562 cells xenografted mouse assessed as body weight loss relative to vehicle-treated control; assay type: organism-based; details: in vivo
# How it was run: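 K562 cells (2.5 × 10^7 cells/mL in normal saline, 0.2 mL) were injected subcutaneously into the right flank. Mice were randomized once mean tumor volume reached 100−200 mm3, n = 10 per group. Dosing was by oral gavage once daily for 14 days in 1% DMSO/22.5% Cremophor/7.5% ethanol/69% saline. Tumor volume (L × W²/2) and body weight were measured every 2 days; unpaired t test versus vehicle.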
# K562 [6] = assay: Antitumor activity against human K562 cells xenografted in mouse assessed as decrease in tumor recurrence at 2 mg/kg, po qd for 20 days; assay type: functional, organism-based; parameters: dose 2 mg/kg
# K562 [7] = assay: Antitumor activity against human K562 cells xenografted in mouse assessed as decrease in tumor recurrence at 5 to 10 mg/kg, po qd for 20 days; assay type: functional, organism-based
# K562 [8] = assay: Antitumor activity against human K562 cells xenografted in mouse assessed as reduction in tumor size at 2 to 10 mg/kg, po qd for 2 days; assay type: functional, organism-based
# K562 [9] = assay: Antitumor activity against human K562 cells xenografted in po dosed mouse assessed as inhibition of tumor growth administered qd for 14 days; assay type: functional, organism-based
# How it was run: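 K562 cells suspended in normal saline (2.5 × 10^7 cells/mL), 0.2 mL injected subcutaneously into the right flank. Mice were randomised once mean tumour volume reached 100−200 mm3. Oral gavage once daily for 14 days, in 1% DMSO/22.5% Cremophor/7.5% ethanol/69% saline. Tumour volume (L × W²/2) and body weight taken every 2 days; recurrence followed 20 days after dosing stopped. n = 10/group; unpaired t test versus vehicle.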
# [10] = target: Voltage-gated inwardly rectifying potassium channel KCNH2 (Homo sapiens, UniProt Q12809); assay: Inhibition of human ERG expressed in CHO cells at up to 30 uM after 2.5 hrs by Rb+ efflux assay; assay type: cell-based
# Voltage-gated inwardly rectifying potassium channel KCNH2, sequence (Q12809 whole entry): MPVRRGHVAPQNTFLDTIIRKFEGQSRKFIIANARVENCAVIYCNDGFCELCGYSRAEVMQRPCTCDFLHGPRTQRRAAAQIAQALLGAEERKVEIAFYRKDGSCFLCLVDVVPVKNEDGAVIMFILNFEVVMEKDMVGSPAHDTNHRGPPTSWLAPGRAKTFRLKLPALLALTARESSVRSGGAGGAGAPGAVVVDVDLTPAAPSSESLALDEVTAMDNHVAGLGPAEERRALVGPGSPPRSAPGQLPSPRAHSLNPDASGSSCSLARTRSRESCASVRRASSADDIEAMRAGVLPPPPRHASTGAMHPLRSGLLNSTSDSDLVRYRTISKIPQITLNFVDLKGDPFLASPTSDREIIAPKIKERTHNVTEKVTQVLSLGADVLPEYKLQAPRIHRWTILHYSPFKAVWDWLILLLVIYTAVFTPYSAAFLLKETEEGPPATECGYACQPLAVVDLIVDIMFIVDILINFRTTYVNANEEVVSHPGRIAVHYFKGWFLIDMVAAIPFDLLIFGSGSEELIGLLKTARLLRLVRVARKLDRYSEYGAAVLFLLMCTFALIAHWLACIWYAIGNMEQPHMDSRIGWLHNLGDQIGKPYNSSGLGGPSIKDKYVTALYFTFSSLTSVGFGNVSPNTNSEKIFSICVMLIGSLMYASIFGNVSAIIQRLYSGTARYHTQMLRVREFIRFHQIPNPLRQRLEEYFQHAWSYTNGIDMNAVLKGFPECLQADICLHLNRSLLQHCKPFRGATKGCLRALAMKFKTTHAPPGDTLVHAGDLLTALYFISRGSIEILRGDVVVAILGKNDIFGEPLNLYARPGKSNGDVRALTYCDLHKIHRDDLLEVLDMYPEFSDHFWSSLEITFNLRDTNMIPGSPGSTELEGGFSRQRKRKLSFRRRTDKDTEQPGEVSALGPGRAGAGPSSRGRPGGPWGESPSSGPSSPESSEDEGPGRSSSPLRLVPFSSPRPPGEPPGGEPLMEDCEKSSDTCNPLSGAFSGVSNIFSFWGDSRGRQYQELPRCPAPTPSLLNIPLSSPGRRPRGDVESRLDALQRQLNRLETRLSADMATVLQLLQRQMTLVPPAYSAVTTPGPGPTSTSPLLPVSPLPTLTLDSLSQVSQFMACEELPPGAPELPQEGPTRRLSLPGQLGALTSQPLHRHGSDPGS
# [11] = Plasma concentration in rat after 24 hrs; assay type: ADME
# How it was run: (§2)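 Bismesylate salt given to rats as a single iv dose of 5 mg/kg or a single oral dose of 25 mg/kg. Plasma drug levels were followed over time to derive the PK parameters. The 12 h and 24 h plasma levels come from the oral 25 mg/kg dose.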
# Rattus norvegicus = assay: Volume of distribution at steady state in rat at 25 mg/kg, po; assay type: ADME, organism-based; parameters: dose 25 mg/kg, route oral; details: in vivo
# How it was run: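 Test compound given to rats as its bismesylate salt in a single dose, 5 mg/kg iv or 25 mg/kg by mouth. Plasma drug levels were monitored after dosing, and PK parameters including Vss were reported per route.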
# [12] = Mean residence time in rat at 25 mg/kg, po; assay type: ADME, organism-based; parameters: dose 25 mg/kg, route oral; details: in vivo; how it was run: as §2
# Cytochrome P450 2C9 = Cytochrome P450 2C9 (Homo sapiens, UniProt P11712); assay: Inhibition of human recombinant CYP2C9 after 30 mins; assay type: ADME
# Cytochrome P450 2C9, sequence (P11712 whole entry): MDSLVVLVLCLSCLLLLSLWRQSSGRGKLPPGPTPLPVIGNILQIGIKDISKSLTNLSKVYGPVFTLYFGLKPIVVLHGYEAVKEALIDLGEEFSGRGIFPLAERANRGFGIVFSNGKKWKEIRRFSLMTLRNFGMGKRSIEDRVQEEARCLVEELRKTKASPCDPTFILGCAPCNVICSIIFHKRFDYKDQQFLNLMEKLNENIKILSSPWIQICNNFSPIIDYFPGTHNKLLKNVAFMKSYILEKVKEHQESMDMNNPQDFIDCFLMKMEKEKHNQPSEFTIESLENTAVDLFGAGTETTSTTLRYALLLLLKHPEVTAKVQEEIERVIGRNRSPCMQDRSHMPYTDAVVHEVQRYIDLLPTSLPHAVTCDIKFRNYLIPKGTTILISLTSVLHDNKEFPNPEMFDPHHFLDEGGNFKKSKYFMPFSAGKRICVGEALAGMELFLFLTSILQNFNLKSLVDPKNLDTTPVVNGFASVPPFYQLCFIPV
# HL-60 = assay: Cytotoxicity against human HL60 cells […] assessed as growth inhibition after 72 hrs by CCK-8 assay; assay type: functional, cell-based; details: HL-60, 72 h
# How it was run: (§3)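 Log-phase human leukemia cells were seeded at about 3000 cells/well and treated 24 h later for 72 h. CCK-8 was then incubated with the cells for 3 h and read as OD450 − OD650. Viability was normalized to vehicle wells and cell-free blanks, and IC50 taken as the mean of three experiments.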
# MOLT-4 = assay: Cytotoxicity against human MOLT4 cells […] assessed as growth inhibition after 72 hrs by CCK-8 assay; assay type: functional, cell-based; details: MOLT-4, 72 h; how it was run: as §3
# [13] = Cytotoxicity against mouse BA/F3 cells expressing BCR-ABL M351T mutant assessed as growth inhibition after 72 hrs by CCK-8 assay; details: BaF3, 72 h
# [14] = Cytotoxicity against mouse BA/F3 cells expressing BCR-ABL F317V mutant assessed as growth inhibition after 72 hrs by CCK-8 assay; details: BaF3, 72 h
# [15] = target: Platelet-derived growth factor receptor beta (Homo sapiens) (UniProt P09619); assay: Binding affinity to PDGFRbeta (unknown origin) at 10 nM after 2 hrs by FRET assay
# Platelet-derived growth factor receptor beta (Homo sapiens), sequence (P09619 whole entry, the tested form may be a part): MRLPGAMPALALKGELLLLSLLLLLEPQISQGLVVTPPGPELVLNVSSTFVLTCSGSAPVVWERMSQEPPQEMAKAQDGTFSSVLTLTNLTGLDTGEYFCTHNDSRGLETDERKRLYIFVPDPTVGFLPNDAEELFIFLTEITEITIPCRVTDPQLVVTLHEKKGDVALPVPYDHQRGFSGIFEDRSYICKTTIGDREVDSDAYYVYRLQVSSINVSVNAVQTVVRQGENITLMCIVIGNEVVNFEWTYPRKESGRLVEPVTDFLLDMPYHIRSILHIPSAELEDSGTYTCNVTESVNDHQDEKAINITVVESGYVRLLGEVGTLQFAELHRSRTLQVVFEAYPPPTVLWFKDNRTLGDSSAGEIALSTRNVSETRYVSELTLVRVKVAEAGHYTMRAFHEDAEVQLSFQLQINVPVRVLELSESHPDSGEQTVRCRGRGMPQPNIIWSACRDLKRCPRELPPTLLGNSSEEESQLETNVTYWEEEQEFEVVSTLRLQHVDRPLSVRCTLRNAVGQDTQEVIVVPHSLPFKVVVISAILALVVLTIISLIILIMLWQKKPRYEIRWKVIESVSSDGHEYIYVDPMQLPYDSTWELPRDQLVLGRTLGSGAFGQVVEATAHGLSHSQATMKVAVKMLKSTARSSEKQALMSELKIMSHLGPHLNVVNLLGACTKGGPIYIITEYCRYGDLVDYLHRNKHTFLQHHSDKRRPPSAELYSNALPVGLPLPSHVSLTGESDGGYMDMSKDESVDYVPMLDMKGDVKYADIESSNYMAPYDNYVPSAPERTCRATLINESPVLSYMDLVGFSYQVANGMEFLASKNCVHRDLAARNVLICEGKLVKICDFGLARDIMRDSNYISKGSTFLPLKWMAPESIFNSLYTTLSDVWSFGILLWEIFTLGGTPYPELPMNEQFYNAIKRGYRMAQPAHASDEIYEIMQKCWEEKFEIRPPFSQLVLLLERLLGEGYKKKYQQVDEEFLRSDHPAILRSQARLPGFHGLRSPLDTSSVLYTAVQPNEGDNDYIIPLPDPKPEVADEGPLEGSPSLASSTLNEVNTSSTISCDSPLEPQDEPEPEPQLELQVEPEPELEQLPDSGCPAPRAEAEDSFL
# [16] = target: Epithelial discoidin domain-containing receptor 1 (Homo sapiens) (UniProt Q08345); assay: Binding affinity to DDR1 (unknown origin) at 10 nM after 2 hrs by FRET assay
# Epithelial discoidin domain-containing receptor 1 (Homo sapiens), sequence (Q08345 whole entry, the tested form may be a part): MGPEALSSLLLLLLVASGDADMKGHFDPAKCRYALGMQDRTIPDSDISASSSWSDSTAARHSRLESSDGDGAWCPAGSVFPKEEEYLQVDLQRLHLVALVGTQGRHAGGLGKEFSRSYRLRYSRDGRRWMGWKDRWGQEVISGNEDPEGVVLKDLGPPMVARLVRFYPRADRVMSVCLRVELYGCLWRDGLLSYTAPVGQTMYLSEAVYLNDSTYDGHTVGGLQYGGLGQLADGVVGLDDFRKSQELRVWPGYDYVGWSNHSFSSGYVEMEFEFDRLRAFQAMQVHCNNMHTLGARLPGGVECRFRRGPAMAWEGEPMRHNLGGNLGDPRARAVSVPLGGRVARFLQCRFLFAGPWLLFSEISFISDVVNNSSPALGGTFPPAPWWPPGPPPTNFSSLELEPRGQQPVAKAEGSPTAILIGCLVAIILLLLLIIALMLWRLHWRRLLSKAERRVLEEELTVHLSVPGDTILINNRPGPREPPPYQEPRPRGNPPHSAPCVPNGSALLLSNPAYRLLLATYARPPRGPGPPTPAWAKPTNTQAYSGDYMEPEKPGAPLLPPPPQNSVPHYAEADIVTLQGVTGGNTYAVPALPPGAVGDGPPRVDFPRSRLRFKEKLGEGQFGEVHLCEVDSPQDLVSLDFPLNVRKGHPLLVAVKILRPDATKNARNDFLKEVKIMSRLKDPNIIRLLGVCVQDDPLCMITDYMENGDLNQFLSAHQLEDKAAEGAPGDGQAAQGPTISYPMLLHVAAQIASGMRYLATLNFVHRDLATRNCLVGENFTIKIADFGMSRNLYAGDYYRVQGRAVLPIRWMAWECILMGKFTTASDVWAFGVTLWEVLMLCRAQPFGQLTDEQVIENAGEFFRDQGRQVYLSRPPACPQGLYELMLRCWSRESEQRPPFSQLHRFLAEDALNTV
# [17] = target: Tyrosine-protein kinase ABL1 (Homo sapiens, UniProt P00519, E255K); assay: Binding affinity to phosphorylated ABL1 E255K mutant (unknown origin) after 1 hr
# [18] = target: Tyrosine-protein kinase ABL1 (Homo sapiens, UniProt P00519, Q252H); assay: Binding affinity to non phosphorylated ABL1 Q252H mutant (unknown origin) after 1 hr
# [19] = target: T1, Tyrosine-protein kinase ABL1 (Homo sapiens, UniProt P00519, T315I); assay: Binding affinity to non phosphorylated ABL1 T315I mutant (unknown origin) after 1 hr
# [20] = target: T1, Tyrosine-protein kinase ABL1; assay type: cell-based
# [21] = Intrinsic clearance in rat liver microsomes at 1 uM; assay type: ADME, Microsome; details: read-out: CLH
# [22] = Cytotoxicity against mouse BA/F3 cells expressing wild type BCR-ABL assessed as growth inhibition after 72 hrs by CCK-8 assay; details: BaF3, 72 h
# cells = details: Mus musculus, BaF3, 72 h
smiles,measurement,setting,value
Cc1ccc(C(=O)Nc2ccc(CN3CCN(C)CC3)c(C(F)(F)F)c2)cc1C#Cc1cnc2[nH]ncc2c1 [OLVEREMBATINIB],Survival,[1],23.7 days
same,Activity,BaF3 [2],Active
same,Activity,BaF3 [3],Active
same,TGI,BaF3 [4],Active
same,TGI,BaF3 [5],Dose-dependent effect
same,Activity,Mus musculus,< 5%
same,Activity,K562 [6],inactive
same,Activity,K562 [7],Active
same,Activity,K562 [8],Active
same,TGI,K562 [9],Dose-dependent effect
same,inhibition (INH),[10],Not Active
same,concentration at 24 h,[11],169 nM
same,Vdss,Rattus norvegicus,53.2 L/kg
same,MRT,[12],17.9 h
same,IC50,Cytochrome P450 2C9,110 nM
same,IC50,HL-60,349 nM
same,IC50,MOLT-4,26.3 nM
same,IC50,[13],0.2 nM
same,IC50,[14],4 nM
same,Activity,[15],inactive
same,Activity,[16],inactive
same,Kd,[17],0.28 nM
same,Kd,[18],0.46 nM
same,Kd,[19],0.71 nM
same,IC50,[20],0.68 nM
same,microsomal CLint at 1 µM,[21],36.4 µL/min/mg
same,IC50,[22],1 nM
same,IC50,cells,6 nM

# From ChEMBL document CHEMBL2311339, “Identification of GZD824 as an orally bioavailable inhibitor that targets phosphorylated and nonphosphorylated breakpoint cluster region-Abelson (Bcr-Abl) kinase and overcomes clinically acquired mutation-induced resistance against imatinib” (J Med Chem, 2013)
